Screening results: PubChem BioAssay, SRMLSC
This is one part of a sample in which hits are shown more often than they occur.
H69AR growth 86K: blocks growth of human H69AR lung tumor cells | H69AR lung tumor viability, ATP luminescence, 72 h; active compounds read low | viability, % at 10 µM | 85,000 compounds, 6% hits;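 active means viability at or below 40%; inactive means viability above 40%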;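 further: multidrug resistant small cell line overexpressing MRP-1 efflux transporter; 100% = mean luminescence of untreated control wells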
HCT116 bCat-KO: beta-catenin-lacking colon tumor cell growth suppression; HCT116 beta-catenin knockout viability, CellTiter-Glo, 60 h; active compounds read low; 140,000 compounds, 1.5% hits; viability, % at 10 µM;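 active means viability at or under a set limit, the compound median less 4 SD, cut at about 6% in these data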;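 further: 0% = Hyamine 1622 control at 20 µM and 100% = untreated cell control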
HUVEC inhibit: inhibitors of human endothelial cell proliferation; HUVEC proliferation, CellTiter-Glo luminescence, 72 h; active compounds read low; viability, % at 10 µM (by protocol); 86,000 compounds, 1.1% hits; AID 648;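 active means viability at or below 30%; inactive means viability above 30%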;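 further: 100% = median luminescence of DMSO-only cell control wells on each plate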
HCT116 PTEN-null: growth suppressors of cells with PTEN tumor suppressor deletion; HCT116 PTEN-null viability, CellTiter-Glo, 60 h; active compounds read low; viability, % at 10 µM; 140,000 compounds, 1.2% hits; AID 827;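 active means viability at or below a set limit, 4 SD under the median of all tested compounds, cut at about 3.7% in these data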;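 further: PTEN knockout HCT116 line with beta catenin targeted HCT116 as companion control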
Lung fibro prol: blocks proliferation of human lung fibroblasts. LL 47 human lung fibroblast viability, ATP luminescence; active compounds read low. viability, % at 10 µM. 85,000 compounds, 1.1% hits;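 active means viability at or below 50% in the single dose screen; inactive means viability above 50%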;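 further: compound exposure lasted 72 h before the ATP readout; 100% = median luminescence of untreated cell-only wells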
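Test system: LL 47 human lung fibroblasts / Incubation: 72 h compound exposure at 37 °C after overnight plating / Technique: luminescent ATP detection, CellTiter-Glo / Compound dosing: 0.1% DMSO in all compound wells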
* hit, by the source's call; . = no result shown.

SMILES	H69AR growth 86K	HCT116 bCat-KO	HUVEC inhibit	HCT116 PTEN-null	Lung fibro prol
N#C/C(=C\c1ccc(Sc2ccc(Cl)cc2)o1)c1nc2ccccc2[nH]1	.	53.3	.	34.4	.
Cc1ccc(S(=O)(=O)N(C)c2ccc(C(=O)N3CCN(Cc4ccc5c(c4)OCO5)CC3)cc2)cc1	24.7*	13.6	91.3	18.4	94.9
CCCc1[nH]c(=O)c(C#N)c2c1COC(C)(C)C2	98.2	104.7	73.8	100.8	95.8
O=c1cc(CN2CCN(c3cccc(Cl)c3)CC2)c2cc(O)c(-c3ccccc3)cc2o1	.	96.1	.	101.3	.
CCn1cc(C2=NC(c3ccccc3)CO2)c2ccccc21 (stereo not drawn)	31.9*	91.5	71.0	89.7	87.2
O=C(CC1(O)C(=O)N(Cc2cccc3ccccc23)c2ccccc21)c1cccnc1 (stereo not drawn)	19.7*	11.6	39.6	13.5	53.1
CCOC(=O)Cc1csc(NC(=O)c2cccs2)n1	96.0	87.7	99.8	87.8	105.3
Cc1nnc(C)n1/N=C/c1ccc2c(c1)OCCO2	91.9	92.2	91.8	92.0	93.4
CNC(CC(=O)c1ccc([N+](=O)[O-])cc1)C(Cl)(Cl)Cl (stereo not drawn)	.	2.6*	.	3.4*	.
COc1cc(C(=O)OCC(=O)c2cc(C)n(C)c2C)cc(OC)c1OC	24.1*	29.3	64.4	35.2	67.2
CCOC(=O)C1C(=O)NCC2CCCC21 (stereo not drawn)	99.8	88.7	94.5	94.4	105.0
CCOC(=O)C1CCN(C(=O)Cn2cc(C(=O)C3CC3)c3ccccc32)CC1	39.8*	89.4	83.9	97.3	82.2
CCOc1ccc(CC(=O)Nc2c(C(=O)Nc3ccccc3)oc3ccccc23)cc1OCC	35.2*	41.1	82.4	58.8	72.1
COc1cccc(C(=O)OCCN2CCCCC2)c1	85.3	103.3	96.2	106.9	93.4
O=C(Nc1cccc(NC(=O)c2ccc(-c3ccc(Br)cc3)o2)c1)c1ccco1	35.3*	38.6	53.9	36.3	70.2
CCOC(=O)C1=C(c2ccccc2)O/C(=C(/C#N)C(F)(F)F)S1	1.7*	7.7	10.2*	7.3	2.5*
Cc1nn(CC(O)COc2ccc3c(c2)CCC3)c(C)c1Br (stereo not drawn)	90.0	97.6	99.2	87.3	99.0
COc1ccc(-n2cccc2C=O)cc1	.	95.6	.	98.8	.
N=c1n(CCN2CCCCC2)c2ccccc2n1CC(O)c1ccc(Cl)c(Cl)c1 (stereo not drawn)	.	0.9*	.	1.1*	.
CN1CCN(Cc2cc(Cl)c3cccnc3c2OC(=O)c2cccs2)CC1	.	3.7*	.	4.7	.
CC(C)Oc1ccc(CNCC2(O)CCOC(C)(C)C2)cc1 (stereo not drawn)	97.0	94.0	100.9	91.7	94.0
O=C(c1ccc2nccnc2c1)N1CCN(Cc2ccc3c(c2)OCO3)CC1	92.6	97.7	104.2	93.4	101.9
CCSC1=C(C#N)C2(CCCCC2)C(C#N)=C(N)N1	79.1	81.2	89.6	87.0	86.2
CC(C)Cn1c(CCCNC(=O)c2ccc(F)cc2)nc2ccccc21	69.9	83.1	100.1	93.6	106.4
CC(=O)N1CCN(c2ccc(NC(=O)c3ccc(C(C)(C)C)cc3)cc2)CC1	33.5*	5.9*	51.2	5.8	96.7
SMILES	H69AR growth 86K	HCT116 bCat-KO	HUVEC inhibit	HCT116 PTEN-null	Lung fibro prol
c1ccc(CCNc2ncnc3scc(C4COc5ccccc5O4)c23)cc1 (stereo not drawn)	28.2*	54.9	87.4	50.1	97.0
CC(C)c1ccc(NC(=O)CN(Cc2ccccc2)S(C)(=O)=O)cc1	83.0	79.8	100.8	82.0	98.4
C/C=C/CSc1nc2c(c(=O)[nH]c(=O)n2C)n1Cc1ccc(C)cc1	18.4*	51.8	81.2	64.0	94.3
COc1ccc(CCN(C(=S)Nc2ccccc2)C2CC(=O)N(c3ccccc3)C2=O)cc1 (stereo not drawn)	.	50.4	.	66.4	.
CC1CCC(C(=O)c2c(O)c3ccccc3oc2=O)CC1 (stereo not drawn)	57.0	55.2	12.7*	71.4	85.1
COc1cc(-c2nn3c(-c4ccccc4)nnc3s2)cc(OC)c1OC	40.1	4.9*	80.2	7.8	101.8
N#Cc1ccccc1OCC(=O)Nc1c(C(=O)C2CC2)oc2ccccc12	7.6*	67.8	59.3	77.1	83.9
Cc1cc(C(=O)COC(=O)Cc2n[nH]c(=O)c3ccccc23)c(C)n1-c1ccc2c(c1)OCO2	.	33.4	.	31.8	.
Cc1ccc2nc(SCCCCOc3ccccc3)[nH]c2c1	.	81.9	.	75.2	.
COC(=O)c1ccc(N2CCCCC2)c(NS(=O)(=O)c2ccc(C)cc2)c1	76.7	34.7	89.8	52.7	100.8
COc1cc(/C=C2/CCc3ccccc3C2=O)cc(OC)c1OC	.	9.7	.	4.5	.
O=C(CCN1CCN(Cc2ccccc2)CC1)Nc1ccc(OCc2ccccc2)cc1	28.6*	70.0	8.7*	70.4	87.5
C=CCn1c(SCc2ccc3nonc3c2)nnc1-c1cccs1	96.7	105.3	109.7	116.6	89.9
Cn1cc(C(=O)N/N=C/C(Br)=C/c2ccccc2)ccc1=O	.	3.6*	.	3.3*	.
O=C(NC1CCCC1)c1sc(=S)n2c1[nH]c(=O)c1ccccc12	22.4*	68.7	63.9	68.5	96.3
CCn1ncc(C2=NOC(C(=O)NCc3ccccc3)C2)c1C (stereo not drawn)	26.0*	15.1	49.6	19.2	48.5*
Cc1ccc(-n2nnc3c(SCC(=O)NCC4CCCO4)ncnc32)cc1 (stereo not drawn)	86.2	62.1	86.3	62.4	96.6
CC(=O)NC1=C(NC2CCS(=O)(=O)C2)C(=O)c2ccccc2C1=O (stereo not drawn)	.	44.9	.	46.5	.
O=C1CC(N2CCCCC2)C(=O)N1c1ccccc1 (stereo not drawn)	81.3	90.7	54.6	99.0	89.7
Cc1cc(NC(=O)CSc2nc3ccccc3c(=O)n2C2CCCC2)no1	29.0*	8.5	54.8	9.5	52.8
O=C(NC(=S)Nc1ccc2c(c1)OCCO2)c1ccc(F)cc1Cl	.	84.4	.	94.3	.
COc1ccc2[nH]c(=O)c(CN(Cc3cccs3)S(=O)(=O)c3c(C)ccc4nsnc34)cc2c1	2.7*	24.6	64.6	15.5	68.7
Cc1cc(C)n(-c2nc3ccccc3c(=O)n2OCC(=O)N(C)C)n1	95.4	100.4	92.0	86.6	96.6
COc1cccc(-n2nnnc2S(C)(=O)=O)c1	1.1*	11.7	45.0	1.3*	46.6*
CCCN(CCC)C(=O)Cn1c(=O)n(CCCCC(=O)NCc2ccco2)c(=O)c2ccccc21	83.1	103.8	88.0	102.6	95.3
Oc1ccc(CN2CCCc3ccccc32)c2cccnc12	33.7*	10.2	86.4	5.5	58.6
NC(=O)c1c(NC(=O)c2ccco2)sc2c1CCC2	62.6	89.5	75.5	92.0	89.5
